Test results as given in ChEMBL document CHEMBL1806434, “Acyclic nucleoside phosphonates with a branched 2-(2-phosphonoethoxy)ethyl chain: efficient synthesis and antiviral activity” (Bioorg Med Chem, 2011).
pEC50: −log10 of the molar value. Active and inactive are the calls of the source. The rule behind the calls is not given here.

Assays:
Human betaherpesvirus 5 [1] = experiment: Antiviral activity against Human cytomegalovirus Davis assessed as reduction of virus induced cytopathicity by cell based assay; format: functional, organism-based; conditions: for pEC50: Human betaherpesvirus 5, Davis
Procedure, shortened: (§1)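 Confluent cell monolayers infected with 100 CCID50 virus, or 20 PFU for plaque assays, then incubated with serial compound dilutions. Host cells listed for the non-HIV panel are HEL fibroblasts, Vero, HeLa, CRFK or MDCK. Cytopathicity is scored, or plaques counted for VZV, once infected untreated controls reach full CPE.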

Human alphaherpesvirus 3 [2] = experiment: Antiviral activity against thymidine kinase-deficient Varicella-zoster virus 07/1 assessed as reduction of virus induced cytopathicity by cell based assay; format: functional, organism-based; conditions: for pEC50: Human alphaherpesvirus 3, 07/1; procedure, shortened: as §1
[3] = Cytotoxicity against human HEL cells assessed as alteration of cell morphology after 3 days by microscopic analysis; format: cell-based
Procedure, shortened: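 MCC taken as the lowest compound concentration producing microscopically detectable alteration of HEL fibroblast morphology.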

Sindbis virus = experiment: Antiviral activity against Sindbis virus assessed as reduction of virus induced cytopathicity by cell based assay; format: functional, organism-based
Procedure, shortened: (§2)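 Confluent cell monolayers in 96-well plates (HEL, Vero, HeLa, CRFK or MDCK; the cell type per virus is not specified) infected with 100 CCID50 virus or 20 PFU and incubated with serial compound dilutions. Cytopathicity scored once it was complete in untreated infected controls.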

HEL = experiment: Cytotoxicity against human HEL cells after 3 days by coulter counter; format: cell-based; conditions: 72 h
Procedure, shortened: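 HEL cells seeded at 5 × 10^3 cells/well and allowed to proliferate for 24 h, then exposed to a range of compound concentrations for 3 days at 37 °C. Cells counted with a Coulter counter.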

Human alphaherpesvirus 3 [4] = experiment: Antiviral activity against Varicella-zoster virus strain OKA expressing thymidine kinase assessed as reduction of virus induced cytopathicity by cell based assay; format: functional; conditions: for pEC50: Human alphaherpesvirus 3, strain Oka vaccine; for Activity: strain Oka vaccine; procedure, shortened: as §1
Vaccinia virus = experiment: Antiviral activity against Vaccinia virus Lederle assessed as reduction of virus induced cytopathicity by cell based assay; format: functional, organism-based; conditions: Orthopoxvirus vaccinia; procedure, shortened: as §1
Coxsackievirus B4 = experiment: Antiviral activity against Coxsackievirus B4 assessed as reduction of virus induced cytopathicity by cell based assay; format: functional, organism-based; procedure, shortened: as §2
[5] = system: Respiratory syncytial virus; experiment: Antiviral activity against Respiratory syncytial virus Long assessed as reduction of virus induced cytopathicity by cell based assay; format: functional, organism-based; procedure, shortened: as §2
Human alphaherpesvirus 1 [6] = experiment: Antiviral activity against Herpes simplex virus 1 strain KOS assessed as reduction of virus induced cytopathicity by cell based assay; format: functional, organism-based; conditions: for pEC50: Human alphaherpesvirus 1, KOS; procedure, shortened: as §1
[7] = system: Mammalian orthoreovirus 1; experiment: Antiviral activity against Reovirus-1 assessed as reduction of virus induced cytopathicity by cell based assay; format: functional, organism-based; procedure, shortened: as §2
[8] = system: Vesicular stomatitis virus; experiment: Antiviral activity against Vesicular stomatitis virus assessed as reduction of virus induced cytopathicity by cell based assay; format: functional, organism-based; procedure, shortened: as §1
Punta Toro virus = experiment: Antiviral activity against Punta Toro virus assessed as reduction of virus induced cytopathicity by cell based assay; format: functional, organism-based; procedure, shortened: as §2
Human alphaherpesvirus 1 [9] = experiment: Antiviral activity against thymidine kinase-deficient acyclovir-resistant Herpes simplex virus 1 strain KOS assessed as reduction of virus induced cytopathicity by cell based assay; format: functional, organism-based; conditions: for pEC50: Human alphaherpesvirus 1, KOS; procedure, shortened: as §1
Human respirovirus 3 = experiment: Antiviral activity against Human parainfluenza virus 3 assessed as reduction of virus induced cytopathicity by cell based assay; format: functional, organism-based; procedure, shortened: as §2
Human alphaherpesvirus 2 = experiment: Antiviral activity against Herpes simplex virus 2 strain G assessed as reduction of virus induced cytopathicity by cell based assay; format: functional, organism-based; conditions: for pEC50: Human alphaherpesvirus 2, strain G; procedure, shortened: as §1
Human alphaherpesvirus 3 [10] = experiment: Antiviral activity against Varicella-zoster virus YS expressing thymidine kinase assessed as reduction of virus induced cytopathicity by cell based assay; format: functional, organism-based
Human alphaherpesvirus 3 [11] = experiment: Antiviral activity against thymidine kinase-deficient Varicella-zoster virus YS/R assessed as reduction of virus induced cytopathicity by cell based assay; format: functional, organism-based
Human betaherpesvirus 5 [12] = experiment: Antiviral activity against Human cytomegalovirus strain AD169 assessed as reduction of virus induced cytopathicity by cell based assay; format: functional, organism-based; conditions: for pEC50: Human betaherpesvirus 5, AD169; procedure, shortened: as §1

Row | SMILES | pEC50 (Human betaherpesvirus 5 [1]) | pEC50 (Human alphaherpesvirus 3 [2]) | MCC at 72 h [3] [µM] | Activity (Sindbis virus) | CC50 (HEL) [µM] | pEC50 (Human alphaherpesvirus 3 [4]) | pEC50 (Vaccinia virus) | Activity (Coxsackievirus B4) | Activity [5] | pEC50 (Human alphaherpesvirus 1 [6]) | Activity [7] | Activity [8] | Activity (Punta Toro virus) | pEC50 (Human alphaherpesvirus 1 [9]) | Activity (Human respirovirus 3) | pEC50 (Human alphaherpesvirus 2) | Activity (Human alphaherpesvirus 3 [10]) | Activity (Human betaherpesvirus 5 [1]) | Activity (Human alphaherpesvirus 3 [2]) | Activity (Human alphaherpesvirus 3 [11]) | further results
1 | Nc1nc2c(ncn2CCOC(COCc2ccccc2)CP(=O)(O)O)c(=O)[nH]1 (stereo not drawn) | < 3.62 | 4.03 | > 240 | inactive | > 240 | 3.96 | < 3.62 | inactive | inactive | < 3.62 | inactive | inactive | inactive | < 3.62 | inactive | < 3.62 | – | – | – | – | –
2 | O=c1ccn(CCOC(CO)CP(=O)(O)O)c(=O)[nH]1 (stereo not drawn) | – | – | – | inactive | – | – | – | inactive | inactive | – | inactive | inactive | inactive | – | inactive | – | inactive | inactive | inactive | inactive | Activity (Human alphaherpesvirus 3 [4]): inactive; Activity (Vaccinia virus): inactive; Activity (Human betaherpesvirus 5 [12]): inactive; Activity (Human alphaherpesvirus 1 [6]): inactive; Activity (Human alphaherpesvirus 1 [9]): inactive; Activity (Human alphaherpesvirus 2): inactive
3 | Nc1ncnc2c1ncn2CCOC(COCc1ccccc1)CP(=O)(O)O (stereo not drawn) | – | – | – | inactive | – | – | – | inactive | inactive | – | inactive | inactive | inactive | – | inactive | – | inactive | inactive | inactive | inactive | Activity (Human alphaherpesvirus 3 [4]): inactive; Activity (Vaccinia virus): inactive; Activity (Human betaherpesvirus 5 [12]): inactive; Activity (Human alphaherpesvirus 1 [6]): inactive; Activity (Human alphaherpesvirus 1 [9]): inactive; Activity (Human alphaherpesvirus 2): inactive
4 | Nc1nc2c(ncn2COCCO)c(=O)[nH]1 [ACYCLOVIR] | – | – | > 444 | – | 1340 | – | < 3.60 | – | – | 6.52 | – | – | – | 5.14 | – | – | – | – | – | – | –
5 | CC(CP(=O)(O)O)OCCn1ccc(=O)[nH]c1=O (stereo not drawn) | 4.47 | 4.89 | > 360 | inactive | 291 | 5.20 | < 3.44 | inactive | inactive | 4.37 | inactive | inactive | inactive | 4.01 | inactive | 4.47 | – | – | – | – | pEC50 (Human alphaherpesvirus 3 [10]; Human alphaherpesvirus 3, YS): 5.00; pEC50 (Human alphaherpesvirus 3 [11]; Human alphaherpesvirus 3, YS/R): 4.92; pEC50 (Human betaherpesvirus 5 [12]): 4.44
6 | CC(CP(=O)(O)O)OCCn1cnc2c(N)nc(N)nc21 (stereo not drawn) | – | – | – | inactive | – | – | – | inactive | inactive | – | inactive | inactive | inactive | – | inactive | – | inactive | inactive | inactive | inactive | Activity (Human alphaherpesvirus 3 [4]): inactive; Activity (Vaccinia virus): inactive; Activity (Human betaherpesvirus 5 [12]): inactive; Activity (Human alphaherpesvirus 1 [6]): inactive; Activity (Human alphaherpesvirus 1 [9]): inactive; Activity (Human alphaherpesvirus 2): inactive
7 | Cc1cn(CCOC(CO)CP(=O)(O)O)c(=O)[nH]c1=O (stereo not drawn) | – | – | – | inactive | – | – | – | inactive | inactive | – | inactive | inactive | inactive | – | inactive | – | inactive | inactive | inactive | inactive | Activity (Human alphaherpesvirus 3 [4]): inactive; Activity (Vaccinia virus): inactive; Activity (Human betaherpesvirus 5 [12]): inactive; Activity (Human alphaherpesvirus 1 [6]): inactive; Activity (Human alphaherpesvirus 1 [9]): inactive; Activity (Human alphaherpesvirus 2): inactive
8 | O=c1[nH]cnc2c1ncn2CCOC(COCc1ccccc1)CP(=O)(O)O (stereo not drawn) | – | – | – | inactive | – | – | – | inactive | inactive | – | inactive | inactive | inactive | – | inactive | – | inactive | inactive | inactive | inactive | Activity (Human alphaherpesvirus 3 [4]): inactive; Activity (Vaccinia virus): inactive; Activity (Human betaherpesvirus 5 [12]): inactive; Activity (Human alphaherpesvirus 1 [6]): inactive; Activity (Human alphaherpesvirus 1 [9]): inactive; Activity (Human alphaherpesvirus 2): inactive
9 | Nc1nc(O)c2ncn(COC(CO)CO)c2n1 [GANCICLOVIR] | – | – | > 394 | – | 543 | – | < 4.00 | – | – | 7.77 | – | – | – | 6.92 | – | 7.64 | – | – | – | – | –
10 | Cc1cn(CCOC(C)CP(=O)(O)O)c(=O)[nH]c1=O (stereo not drawn) | 3.61 | 4.32 | > 342 | inactive | > 342 | 4.33 | < 3.47 | inactive | inactive | 3.77 | inactive | inactive | inactive | < 3.47 | inactive | 3.81 | – | – | – | – | pEC50 (Human betaherpesvirus 5 [12]): 3.73
11 | CC(CP(=O)(O)O)OCCn1ccc(N)nc1=O (stereo not drawn) | < 3.44 | 3.77 | > 361 | inactive | 307 | 3.89 | < 3.44 | inactive | inactive | < 3.44 | inactive | inactive | inactive | < 3.44 | inactive | < 3.44 | – | – | – | – | –
12 | Nc1nc2c(ncn2CCOC(CO)CP(=O)(O)O)c(=O)[nH]1 (stereo not drawn) | 3.78 | < 3.52 | > 300 | inactive | 300 | < 3.52 | < 3.52 | inactive | inactive | 3.81 | inactive | inactive | inactive | 3.58 | inactive | 3.81 | – | – | – | – | –
13 | Nc1ncnc2c1ncn2CCOC(CO)CP(=O)(O)O (stereo not drawn) | – | – | – | inactive | – | – | – | inactive | inactive | – | inactive | inactive | inactive | – | inactive | – | inactive | inactive | inactive | inactive | Activity (Human alphaherpesvirus 3 [4]): inactive; Activity (Vaccinia virus): inactive; Activity (Human betaherpesvirus 5 [12]): inactive; Activity (Human alphaherpesvirus 1 [6]): inactive; Activity (Human alphaherpesvirus 1 [9]): inactive; Activity (Human alphaherpesvirus 2): inactive
14 | O=c1[nH]cnc2c1ncn2CCOC(CO)CP(=O)(O)O (stereo not drawn) | < 3.50 | 3.71 | > 315 | inactive | > 315 | 4.06 | < 3.50 | inactive | inactive | 3.68 | inactive | inactive | inactive | < 3.50 | inactive | 3.50 | – | – | – | – | –
